Reference: ChEMBL document CHEMBL1126152, “Fluoronaphthyridines as antibacterial agents. 4. Synthesis and structure-activity relationships of 5-substituted-6-fluoro-7-(cycloalkylamino)-1,4-dihydro-4-oxo-1,8- naphthyridine-3-carboxylic acids” (J Med Chem, 1992)
≈ marks a conversion by molar mass, not a printed value.

Legend:
Klebsiella pneumoniae = assay: In vitro for antibacterial activity against Klebsiella pneumoniae; format: functional
Summary of the method: (§1)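 MIC by serial 2-fold broth dilution in nutrient broth with an inoculum of 10^6 CFU/mL. Compound range was 0.0005–250 μg/mL. Plates were incubated 18 h at 37 °C. MIC was taken as the lowest concentration preventing visible growth.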

[1] = Solubility was measured at PH - 7.2 buffer
Morganella morganii = assay: In vitro for antibacterial activity against Morganella morganii; format: functional; summary of the method: as §1
Enterobacter cloacae = assay: In vitro for antibacterial activity against Enterobacter cloacae; format: functional
Enterococcus faecalis = assay: In vitro for antibacterial activity against Enterococcus faecalis; format: functional; summary of the method: as §1
Serratia marcescens = assay: In vitro for antibacterial activity against Serratia marcescens; format: functional; summary of the method: as §1
Staphylococcus aureus [2] = assay: animal or person; format: functional; details: in Mus musculus, po, read-out: PD50
Streptococcus pneumoniae [3] = assay: animal or person; format: functional; details: in Mus musculus, po, read-out: PD50
Streptococcus pneumoniae [4] = assay: Antibacterial activity against Streptococcus pneumoniae; format: functional
Pseudomonas aeruginosa [5] = assay: animal or person; format: functional; details: in Mus musculus, po, read-out: PD50
Escherichia coli [6] = assay: Compound was tested for […] against Escherichia coli A 15119 after oral administration of drug in mice; format: functional; details: read-out: PD50
Summary of the method: (§2)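 Mouse protection test against systemic infection. Compound was dissolved in sterile water and given orally to female OF1-strain Swiss mice weighing 18–25 g, with five mice per group.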

Staphylococcus aureus [7] = assay: Antibacterial activity against Staphylococcus aureus; format: functional
[8] = Lethal dose was determined in OF1-strain female Swiss mice after oral administration of the drug; details: mouse, in vivo
Proteus mirabilis = assay: In vitro for antibacterial activity against Proteus mirabilis; format: functional; summary of the method: as §1
[9] = Lethal dose was determined in OF1-strain female Swiss mice after intra venous administration of the drug; details: mouse, in vivo, iv
Pseudomonas aeruginosa [10] = assay: In vitro for antibacterial activity against Pseudomonas aeruginosa; format: functional; summary of the method: as §1
Escherichia coli [11] = assay: In vitro for antibacterial activity against Escherichia coli; format: functional; summary of the method: as §1
[12] = Partition coefficient (logD); details: octanol/water
Bacteroides fragilis = assay: In vitro for antibacterial activity against […].; format: functional; summary of the method: as §1
Staphylococcus = assay: Compound was tested for […] against Staphylococcus aureus A 15090 after oral administration of drug in mice; format: functional; details: read-out: PD50; summary of the method: as §2
in vivo = details: mouse, plasma, T1/2
Mus musculus = species: Mus musculus; details: in vivo

Row | MIC (Klebsiella pneumoniae) | MIC (Morganella morganii) | MIC (Enterobacter cloacae) | MIC (Enterococcus faecalis) | MIC (Serratia marcescens) | MIC (Streptococcus pneumoniae [4]) | MIC (Staphylococcus aureus [7]) | MIC (Proteus mirabilis) | MIC (Pseudomonas aeruginosa [10]) | MIC (Escherichia coli [11]) | MIC (Bacteroides fragilis) | Structure (SMILES) | solubility [1] | ED50 (Streptococcus pneumoniae [3]) | ED50 (Pseudomonas aeruginosa [5]) | ED50 (Escherichia coli [6]) | logD [12] | other results
1 | 0.016 µg/mL (≈ 0.043 µM) | 0.06 µg/mL (≈ 0.161 µM) | 0.06 µg/mL (≈ 0.161 µM) | 0.13 µg/mL (≈ 0.349 µM) | 0.13 µg/mL (≈ 0.349 µM) | 0.13 µg/mL (≈ 0.349 µM) | 0.03 µg/mL (≈ 0.0806 µM) | 0.13 µg/mL (≈ 0.349 µM) | 0.5 µg/mL (≈ 1.34 µM) | 0.008 µg/mL (≈ 0.0215 µM) | 16 µg/mL (≈ 43 µM) | Cc1c(F)c(N2CC3CCC2CN3)nc2c1c(=O)c(C(=O)O)cn2C1CC1 (stereo unspecified) | – | – | – | – | – | –
2 | 0.06 µg/mL (≈ 0.166 µM) | 0.25 µg/mL (≈ 0.69 µM) | 0.25 µg/mL (≈ 0.69 µM) | 2 µg/mL (≈ 5.52 µM) | 0.25 µg/mL (≈ 0.69 µM) | 1 µg/mL (≈ 2.76 µM) | 0.03 µg/mL (≈ 0.0828 µM) | 0.5 µg/mL (≈ 1.38 µM) | 4 µg/mL (≈ 11 µM) | 0.06 µg/mL (≈ 0.166 µM) | > 32 µg/mL | Cc1c(F)c(N2CCNCC2)nc2c1c(=O)c(C(=O)O)cn2C(C)(C)C | – | – | – | – | – | –
3 | 0.06 µg/mL (≈ 0.174 µM) | 0.06 µg/mL (≈ 0.174 µM) | 0.03 µg/mL (≈ 0.0871 µM) | 1 µg/mL (≈ 2.9 µM) | 0.25 µg/mL (≈ 0.726 µM) | – | 0.13 µg/mL (≈ 0.378 µM) | 0.06 µg/mL (≈ 0.174 µM) | 0.25 µg/mL (≈ 0.726 µM) | 0.06 µg/mL (≈ 0.174 µM) | – | O=C(O)c1cn(C2CC2)c2nc(N3CC4CC3CN4)c(F)cc2c1=O (stereo unspecified) | 90 µg/mL (≈ 261 µM) | – | – | – | – | –
4 | 0.25 µg/mL (≈ 0.694 µM) | 0.5 µg/mL (≈ 1.39 µM) | 0.25 µg/mL (≈ 0.694 µM) | 16 µg/mL (≈ 44.4 µM) | 0.5 µg/mL (≈ 1.39 µM) | 1 µg/mL (≈ 2.77 µM) | 1 µg/mL (≈ 2.77 µM) | 2 µg/mL (≈ 5.55 µM) | 4 µg/mL (≈ 11.1 µM) | 0.25 µg/mL (≈ 0.694 µM) | 1 µg/mL (≈ 2.77 µM) | CCc1c(F)c(N2CC[C@H](N)C2)nc2c1c(=O)c(C(=O)O)cn2C1CC1 | 70 µg/mL (≈ 194 µM) | – | – | – | 1.37 | –
5 | 0.004 µg/mL (≈ 0.012 µM) | 0.004 µg/mL (≈ 0.012 µM) | 0.016 µg/mL (≈ 0.0481 µM) | 0.25 µg/mL (≈ 0.752 µM) | 0.016 µg/mL (≈ 0.0481 µM) | 0.25 µg/mL (≈ 0.752 µM) | 0.016 µg/mL (≈ 0.0481 µM) | 0.03 µg/mL (≈ 0.0903 µM) | 0.25 µg/mL (≈ 0.752 µM) | 0.002 µg/mL (≈ 0.00602 µM) | 2 µg/mL (≈ 6.02 µM) | N[C@H]1CCN(c2nc3c(cc2F)c(=O)c(C(=O)O)cn3C2CC2)C1 | – | – | – | – | – | –
6 | 0.03 µg/mL (≈ 0.0742 µM) | 0.13 µg/mL (≈ 0.322 µM) | 0.03 µg/mL (≈ 0.0742 µM) | 1 µg/mL (≈ 2.47 µM) | 0.13 µg/mL (≈ 0.322 µM) | 0.5 µg/mL (≈ 1.24 µM) | 0.03 µg/mL (≈ 0.0742 µM) | 0.06 µg/mL (≈ 0.148 µM) | 0.5 µg/mL (≈ 1.24 µM) | 0.016 µg/mL (≈ 0.0396 µM) | 2 µg/mL (≈ 4.95 µM) | O=C(O)c1cn(-c2ccc(F)cc2F)c2nc(N3CCNCC3)c(F)cc2c1=O | – | – | – | – | – | –

Row | Structure (SMILES) | MIC (Klebsiella pneumoniae) | MIC (Morganella morganii) | MIC (Enterobacter cloacae) | MIC (Enterococcus faecalis) | MIC (Serratia marcescens) | MIC (Streptococcus pneumoniae [4]) | MIC (Staphylococcus aureus [7]) | MIC (Proteus mirabilis) | MIC (Pseudomonas aeruginosa [10]) | MIC (Escherichia coli [11]) | MIC (Bacteroides fragilis) | solubility [1] | ED50 (Streptococcus pneumoniae [3]) | ED50 (Pseudomonas aeruginosa [5]) | ED50 (Escherichia coli [6]) | logD [12] | other results
7 | Cc1c(F)c(N2CC[C@H](N)C2)nc2c1c(=O)c(C(=O)O)cn2-c1ccc(F)cc1 | 0.002 µg/mL (≈ 0.005 µM) | 0.008 µg/mL (≈ 0.02 µM) | 0.002 µg/mL (≈ 0.005 µM) | 0.06 µg/mL (≈ 0.15 µM) | 0.03 µg/mL (≈ 0.0749 µM) | 0.03 µg/mL (≈ 0.0749 µM) | 0.004 µg/mL (≈ 0.00999 µM) | 0.008 µg/mL (≈ 0.02 µM) | 0.25 µg/mL (≈ 0.624 µM) | 0.002 µg/mL (≈ 0.005 µM) | – | 80 µg/mL (≈ 200 µM) | 14.4 mg/kg | 2.9 mg/kg | 4.9 mg/kg | 0.91 | ED50 (Staphylococcus aureus [2]): 4.2 mg/kg; LD50 [8]: 2500 mg/kg; LD50 [9]: 94 mg/kg
8 | Cc1c(F)c(N2CC3CCC2CN3)nc2c1c(=O)c(C(=O)O)cn2-c1ccc(F)cc1F (stereo unspecified) | 0.008 µg/mL (≈ 0.018 µM) | 0.13 µg/mL (≈ 0.293 µM) | 0.008 µg/mL (≈ 0.018 µM) | 0.25 µg/mL (≈ 0.563 µM) | 0.5 µg/mL (≈ 1.13 µM) | 0.06 µg/mL (≈ 0.135 µM) | 0.008 µg/mL (≈ 0.018 µM) | 0.13 µg/mL (≈ 0.293 µM) | 0.5 µg/mL (≈ 1.13 µM) | 0.008 µg/mL (≈ 0.018 µM) | 4 µg/mL (≈ 9 µM) | 10 µg/mL (≈ 22.5 µM) | 9.5 mg/kg | 1.4 mg/kg | – | 0.4 | ED50 (Staphylococcus aureus [2]): 5.4 mg/kg; LD50 [8]: 2500 mg/kg; LD50 [9]: 24 mg/kg
9 | O=C(O)c1cn(C2CC2)c2nc(N3CCNCC3)c(F)cc2c1=O | 0.06 µg/mL (≈ 0.181 µM) | 0.06 µg/mL (≈ 0.181 µM) | 0.06 µg/mL (≈ 0.181 µM) | 8 µg/mL (≈ 24.1 µM) | 0.25 µg/mL (≈ 0.752 µM) | – | 0.25 µg/mL (≈ 0.752 µM) | 0.25 µg/mL (≈ 0.752 µM) | 0.5 µg/mL (≈ 1.5 µM) | 0.03 µg/mL (≈ 0.0903 µM) | – | – | – | 3.6 mg/kg | 0.4 mg/kg | – | ED50 (Staphylococcus): 7 mg/kg
10 | O=C(O)c1cn(C2CC2)c2cc(N3CCNCC3)c(F)cc2c1=O [CIPROFLOXACIN] | 0.06 µg/mL (≈ 0.181 µM) | – | – | 0.5 µg/mL (≈ 1.51 µM) | 0.03 µg/mL (≈ 0.0905 µM) | 0.25 µg/mL (≈ 0.754 µM) | 0.13 µg/mL (≈ 0.392 µM) | – | – | – | 4 µg/mL (≈ 12.1 µM) | – | > 50 mg/kg | 2.6 mg/kg | 1.2 mg/kg | – | ED50 (Staphylococcus): 8 mg/kg
11 | NC1CCN(c2nc3c(cc2F)c(=O)c(C(=O)O)cn3-c2ccc(F)cc2F)C1 (stereo unspecified) [TOSUFLOXACIN] | 0.016 µg/mL (≈ 0.0396 µM) | 0.06 µg/mL (≈ 0.148 µM) | 0.03 µg/mL (≈ 0.0742 µM) | 0.25 µg/mL (≈ 0.618 µM) | 0.13 µg/mL (≈ 0.322 µM) | 0.06 µg/mL (≈ 0.148 µM) | 0.016 µg/mL (≈ 0.0396 µM) | 0.03 µg/mL (≈ 0.0742 µM) | 0.25 µg/mL (≈ 0.618 µM) | 0.004 µg/mL (≈ 0.00989 µM) | 1 µg/mL (≈ 2.47 µM) | 20 µg/mL (≈ 49.5 µM) | 11.4 mg/kg | 2.9 mg/kg | 1.8 mg/kg | 0.1 | half-life (in vivo): 2.4 h; T1/2 (Mus musculus): 1.38 h; ED50 (Staphylococcus): 2.1 mg/kg; LD50 [8]: 2500 mg/kg; LD50 [9]: 81 mg/kg
